Results taken from ChEMBL document CHEMBL1165950, “Design and synthesis of new potent anticancer pyrazoles with high FLT3 kinase inhibitory selectivity” (Bioorg Med Chem, 2010).

Key:
Type in all cases: functional
LOX IMVI = assay: Cytotoxicity against human LOXIMVI cells assessed as cell growth at 1 uM after 48 hrs by sulforhodamine B assay; settings: read-out: Activity
UO-31 = assay: Cytotoxicity against human UO31 cells assessed as cell growth at 10 uM; settings: read-out: Activity
Method in brief: (§1)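 NCI-60 screen: cells grown in RPMI 1640 with 5% FBS and 2 mM L-glutamine, plated at 5000–40,000 cells/well according to doubling time, and preincubated 24 h at 37 °C, 5% CO2. The single 10 µM dose (DMSO stock) was added, then incubated 48 h. Cells were TCA-fixed and stained with 0.4% SRB, read at 515 nm, and growth % calculated against time-zero and control plates.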

SF-539 = assay: Cytotoxicity against human SF539 cells assessed as cell growth at 10 uM; settings: read-out: Activity; method in brief: as §1
UACC-257 = assay: Growth inhibition of human UACC257 cells after 48 hrs by sulforhodamine B assay; settings: UACC-257, 48 h; for CC50: read-out: LC50 (the source's name)
Method in brief: (§2)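 NCI 60-cell screen, five-dose mode. Cells grown in RPMI 1640 with 5% FBS and 2 mM L-glutamine and plated at 5000-40,000 cells/well according to doubling time. After 24 h preincubation, a Tz plate was TCA-fixed. Five concentrations (10-fold or 1/2 log dilutions) were applied for 48 h at 37 °C. SRB staining read at 515 nm. IC50 taken from [(Ti-Tz)/(C-Tz)]×100 = 50.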

HOP-62 = assay: Cytotoxicity against human HOP62 cells assessed as cell growth at 10 uM; settings: read-out: Activity
Method in brief: (§3)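 Single-dose NCI-60 screen at 10 µM. Cells were grown in RPMI 1640 with 5% FBS and 2 mM L-glutamine, then treated for 48 h at 37 °C. Protein was measured by SRB staining with absorbance at 515 nm. Percentage growth was recorded, and inhibition percentage was calculated as 100 minus growth percentage.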

DU-145 [1] = assay: Cytotoxicity against human DU145 cells assessed as cell growth at 10 uM after 48 hrs by sulforhodamine B assay; settings: DU-145, 48 h, read-out: Activity
DU-145 [2] = assay: Cytotoxicity against human DU145 cells assessed as cell growth at 1 uM after 48 hrs by sulforhodamine B assay; settings: DU-145, 48 h, read-out: Activity
NCI-H23 = assay: Growth inhibition of human NCI-H23 cells after 48 hrs by sulforhodamine B assay; settings: NCI-H23, 48 h; for CC50: read-out: LC50 (the source's name); method in brief: as §2
NCI-H522 [3] = assay: Cytotoxicity against human NCI-H522 cells assessed as cell growth at 0.01 uM after 48 hrs by sulforhodamine B assay; settings: NCI-H522, 48 h, read-out: Activity
NCI-H522 [4] = assay: Growth inhibition of human NCI-H522 cells after 48 hrs by sulforhodamine B assay; settings: NCI-H522, 48 h; for CC50: read-out: LC50 (the source's name); method in brief: as §2
786-0 [5] = assay: Cytotoxicity against human 786-0 cells assessed as cell growth at 0.01 uM after 48 hrs by sulforhodamine B assay; settings: 786-0, 48 h, read-out: Activity
Method in brief: (§4)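 NCI-60 five-dose screen. Cells were grown in RPMI 1640 with 5% FBS and 2 mM L-glutamine, plated at 5000–40,000 cells/well and preincubated for 24 h. Time-zero plates were TCA-fixed. DMSO-solubilized drug was added at five concentrations (10-fold or ½-log serial dilutions) for 48 h at 37 °C, 5% CO2. Cells were TCA-fixed, stained with 0.4% SRB and read at 515 nm. Percent growth used time-zero, control and test absorbances.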

BT-549 = assay: Cytotoxicity against human BT549 cells assessed as cell growth at 10 uM; settings: read-out: Activity; method in brief: as §3
NCI-H322M = assay: Cytotoxicity against human NCI-H322M cells assessed as cell growth at 0.001 uM after 48 hrs by sulforhodamine B assay; settings: read-out: Activity
SK-MEL-5 = assay: Cytotoxicity against human SK-MEL-5 cells assessed as cell growth at 10 uM after 48 hrs by sulforhodamine B assay; settings: SK-MEL-5, 48 h, read-out: Activity
A498 [6] = assay: Cytotoxicity against human A498 cells assessed as cell growth at 10 uM after 48 hrs by sulforhodamine B assay; settings: A498, 48 h, read-out: Activity; method in brief: as §4
786-0 [7] = assay: Cytotoxicity against human 786-0 cells assessed as cell growth at 100 nM after 48 hrs by sulforhodamine B assay; settings: 786-0, 48 h, read-out: Activity; method in brief: as §4
OVCAR-4 = assay: Cytotoxicity against human OVCAR4 cells assessed as cell growth at 10 uM; settings: read-out: Activity; method in brief: as §1
SNB-75 = assay: Cytotoxicity against human SNB75 cells assessed as cell growth at 1 uM after 48 hrs by sulforhodamine B assay; settings: SNB-75, 48 h, read-out: Activity
SF-268 = assay: Cytotoxicity against human SF268 cells assessed as cell growth at 10 uM after 48 hrs by sulforhodamine B assay; settings: SF-268, 48 h, read-out: Activity
NCI-H460 = assay: Cytotoxicity against human NCI-H460 cells assessed as cell growth at 0.01 uM after 48 hrs by sulforhodamine B assay; settings: NCI-H460, 48 h, read-out: Activity
MDA-MB-468 = assay: Cytotoxicity against human MDA-MB-468 cells assessed as cell growth at 0.001 uM after 48 hrs by sulforhodamine B assay; settings: MDA-MB-468, 48 h, read-out: Activity
UACC-62 = assay: Cytotoxicity against human UACC62 cells assessed as cell growth at 0.001 uM after 48 hrs by sulforhodamine B assay; settings: UACC-62, 48 h, read-out: Activity
HT-29 = assay: Cytotoxicity against human HT-29 cells assessed as cell growth at 1 uM after 48 hrs by sulforhodamine B assay; settings: HT-29, 48 h, read-out: Activity
NCI/ADR-RES = assay: Cytotoxicity against human NCI/ADR-RES cells assessed as cell growth at 10 uM; settings: read-out: Activity; method in brief: as §1
SK-OV-3 [8] = assay: Growth inhibition of human SKOV3 cells after 48 hrs by sulforhodamine B assay; settings: SK-OV-3, 48 h; for CC50: read-out: LC50 (the source's name); method in brief: as §2
HOP-92 = assay: Cytotoxicity against human HOP92 cells assessed as cell growth at 0.01 uM after 48 hrs by sulforhodamine B assay; settings: HOP-92, 48 h, read-out: Activity
A498 [9] = assay: Cytotoxicity against human A498 cells assessed as cell growth at 10 uM; settings: read-out: Activity; method in brief: as §3
SK-OV-3 [10] = assay: Cytotoxicity against human SKOV3 cells assessed as cell growth at 10 uM after 48 hrs by sulforhodamine B assay; settings: SK-OV-3, 48 h, read-out: Activity

SMILES | growth at 1 µM (LOX IMVI) | growth at 10 µM (UO-31) | growth at 10 µM (SF-539) | GI50 (UACC-257) | TGI (UACC-257) | CC50 (UACC-257) | growth at 10 µM (HOP-62) | growth at 10 µM (DU-145 [1]) | growth at 1 µM (DU-145 [2]) | GI50 (NCI-H23) | TGI (NCI-H23) | CC50 (NCI-H23) | growth at 0.01 µM (NCI-H522 [3]) | GI50 (NCI-H522 [4]) | TGI (NCI-H522 [4]) | CC50 (NCI-H522 [4]) | growth at 0.01 µM (786-0 [5]) | growth at 10 µM (BT-549) | growth at 0.001 µM (NCI-H322M) | growth at 10 µM (SK-MEL-5) | other results
COc1cc(C)cc(-c2c(-c3ccnc(-c4ccc(N(C)C)cc4)c3)cnn2CC#N)c1 | 12% | 22.1% | -7.06% | 0.0359 µM | > 100 µM | > 100 µM | 14.9% | -48% | -47% | 0.276 µM | > 100 µM | > 100 µM | -7% | 0.027 µM | 0.0846 µM | 3.22 µM | 55% | -26.5% | 97% | -39% | growth at 10 µM (A498 [6]): 7%; growth at 0.1 µM (786-0 [7]): 6%; growth at 10 µM (OVCAR-4): 26%; growth at 1 µM (SNB-75): 10%; growth at 10 µM (SF-268): 20%; growth at 0.01 µM (NCI-H460): 35%; growth at 0.001 µM (MDA-MB-468): 93%; growth at 0.001 µM (UACC-62): 96%; growth at 1 µM (HT-29): -51%; growth at 10 µM (NCI/ADR-RES): -15.4%; GI50 (SK-OV-3 [8]): 0.504 µM; TGI (SK-OV-3 [8]): > 100 µM; CC50 (SK-OV-3 [8]): > 100 µM; growth at 0.01 µM (HOP-92): -9%; growth at 10 µM (A498 [9]): 21.3%; growth at 10 µM (SK-OV-3 [10]): 26%
Cc1cc(O)cc(-c2nn(CC#N)cc2-c2ccnc(-c3ccc(Oc4ccccc4)cc3)c2)c1 | -91% | 46.9% | 75.5% | 2.38 µM | 8.38 µM | 31.7 µM | 99.3% | -100% | -14% | 1.94 µM | 3.97 µM | 8.13 µM | 72% | 2.72 µM | 10.4 µM | 35.1 µM | 95% | 76.1% | 94% | -100% | growth at 10 µM (A498 [6]): -92%; growth at 0.1 µM (786-0 [7]): 91%; growth at 10 µM (OVCAR-4): 49.8%; growth at 1 µM (SNB-75): 30%; growth at 10 µM (SF-268): -95%; growth at 0.01 µM (NCI-H460): 100%; growth at 0.001 µM (MDA-MB-468): 91%; growth at 0.001 µM (UACC-62): 92%; growth at 1 µM (HT-29): -65%; growth at 10 µM (NCI/ADR-RES): 37.9%; GI50 (SK-OV-3 [8]): 1.2 µM; TGI (SK-OV-3 [8]): 24.4 µM; CC50 (SK-OV-3 [8]): 49.6 µM; growth at 0.01 µM (HOP-92): 59%; growth at 10 µM (A498 [9]): 93.9%; growth at 10 µM (SK-OV-3 [10]): -99%
